Assay results: ChEMBL document CHEMBL4425129, “Exploring Basic Tail Modifications of Coumarin-Based Dual Acetylcholinesterase-Monoamine Oxidase B Inhibitors: Identification of Water-Soluble, Brain-Permeant Neuroprotective Multitarget Agents” (J Med Chem, 2016)
Calls of active or inactive are those of the source. The calls are words filed in the database; no cut-off is given here.

Key:
Acetylcholinesterase [1] = biological target: T1, Acetylcholinesterase (Electrophorus electricus, UniProt O42275); assay: Inhibition of electric eel AChE using acetylthiocholine iodide as substrate preincubated for 20 mins followed by substrate addition measured for 5 mins by spectrophotometric Ellman's method
T1 sequence (O42275 whole entry): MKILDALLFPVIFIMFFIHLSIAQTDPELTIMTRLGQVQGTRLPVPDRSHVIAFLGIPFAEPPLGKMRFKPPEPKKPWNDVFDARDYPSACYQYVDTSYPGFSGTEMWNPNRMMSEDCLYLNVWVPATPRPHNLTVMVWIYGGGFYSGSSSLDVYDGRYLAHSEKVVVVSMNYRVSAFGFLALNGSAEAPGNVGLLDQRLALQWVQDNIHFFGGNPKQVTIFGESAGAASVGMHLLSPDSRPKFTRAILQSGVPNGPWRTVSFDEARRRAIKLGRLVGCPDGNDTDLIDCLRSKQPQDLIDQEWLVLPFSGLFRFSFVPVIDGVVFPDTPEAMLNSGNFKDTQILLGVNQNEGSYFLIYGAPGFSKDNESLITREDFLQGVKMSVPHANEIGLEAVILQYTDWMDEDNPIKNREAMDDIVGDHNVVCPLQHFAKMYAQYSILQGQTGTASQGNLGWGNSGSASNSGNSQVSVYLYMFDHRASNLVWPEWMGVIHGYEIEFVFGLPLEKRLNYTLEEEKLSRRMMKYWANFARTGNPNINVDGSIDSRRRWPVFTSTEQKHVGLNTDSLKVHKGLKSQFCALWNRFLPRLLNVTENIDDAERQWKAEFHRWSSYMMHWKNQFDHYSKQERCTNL

[2] = biological target: Cholinesterase (Equus caballus) (UniProt P81908); assay: Inhibition of equine serum BChE at 10 uM using butyrylthiocholine iodide as substrate preincubated for 20 mins followed by substrate addition measured for 5 mins by spectrophotometric Ellman's method relative to control
Chain of Cholinesterase (Equus caballus) (P81908 whole entry): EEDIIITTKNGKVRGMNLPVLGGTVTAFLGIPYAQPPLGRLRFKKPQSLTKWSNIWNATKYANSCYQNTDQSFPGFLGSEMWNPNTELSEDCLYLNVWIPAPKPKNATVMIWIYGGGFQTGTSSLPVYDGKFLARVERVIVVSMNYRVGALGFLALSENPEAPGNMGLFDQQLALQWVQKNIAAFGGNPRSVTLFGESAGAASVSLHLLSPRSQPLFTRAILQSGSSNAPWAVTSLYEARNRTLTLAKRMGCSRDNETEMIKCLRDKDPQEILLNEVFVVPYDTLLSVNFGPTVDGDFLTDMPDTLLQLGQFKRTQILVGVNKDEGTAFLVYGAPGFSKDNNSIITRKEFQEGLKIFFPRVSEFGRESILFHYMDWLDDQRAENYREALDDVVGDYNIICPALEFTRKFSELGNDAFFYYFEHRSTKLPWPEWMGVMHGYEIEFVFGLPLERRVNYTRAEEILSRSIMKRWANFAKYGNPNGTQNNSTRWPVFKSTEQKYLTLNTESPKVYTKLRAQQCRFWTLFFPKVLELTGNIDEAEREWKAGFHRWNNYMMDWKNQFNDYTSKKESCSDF
Procedure, shortened: (§1)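 BChE from equine serum (13 U/mg), Ellman spectrophotometric method run in 96-well format. Seven inhibitor concentrations, 10^-4 to 10^-10 M, each in triplicate. IC50 from non-linear regression of response against log(concentration). […] Mean of three independent experiments.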

[3] = biological target: T2, Amine oxidase [flavin-containing] B (Homo sapiens, UniProt P27338); assay: Inhibition of human recombinant MAOB expressed in microsomes of baculovirus-infected insect cell using kynuramine as substrate preincubated for 20 mins followed by protein addition measured after 30 mins by fluorescence assay
T2 sequence (P27338 whole entry): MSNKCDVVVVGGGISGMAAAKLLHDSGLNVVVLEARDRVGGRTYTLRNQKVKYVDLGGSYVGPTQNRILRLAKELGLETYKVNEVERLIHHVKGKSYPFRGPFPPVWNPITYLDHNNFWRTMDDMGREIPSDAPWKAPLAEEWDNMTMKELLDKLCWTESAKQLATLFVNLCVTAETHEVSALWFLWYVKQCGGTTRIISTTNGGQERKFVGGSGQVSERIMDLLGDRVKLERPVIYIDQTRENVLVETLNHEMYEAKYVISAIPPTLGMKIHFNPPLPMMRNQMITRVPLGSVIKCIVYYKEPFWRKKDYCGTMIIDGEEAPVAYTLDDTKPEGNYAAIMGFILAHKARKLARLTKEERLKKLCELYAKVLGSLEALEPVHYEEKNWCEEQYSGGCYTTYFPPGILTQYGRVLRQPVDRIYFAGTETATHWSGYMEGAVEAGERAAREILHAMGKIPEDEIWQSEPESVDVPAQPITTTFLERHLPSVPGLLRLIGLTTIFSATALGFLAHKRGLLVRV

[4] = biological target: T3, Amine oxidase [flavin-containing] A (Homo sapiens, UniProt P21397); assay: Inhibition of human recombinant MAOA expressed in microsomes of baculovirus-infected insect cell at 10 uM using kynuramine as substrate preincubated for 20 mins followed by protein addition measured after 30 mins by fluorescence assay relative to control; settings: 0.5 h
T3 sequence (P21397 whole entry): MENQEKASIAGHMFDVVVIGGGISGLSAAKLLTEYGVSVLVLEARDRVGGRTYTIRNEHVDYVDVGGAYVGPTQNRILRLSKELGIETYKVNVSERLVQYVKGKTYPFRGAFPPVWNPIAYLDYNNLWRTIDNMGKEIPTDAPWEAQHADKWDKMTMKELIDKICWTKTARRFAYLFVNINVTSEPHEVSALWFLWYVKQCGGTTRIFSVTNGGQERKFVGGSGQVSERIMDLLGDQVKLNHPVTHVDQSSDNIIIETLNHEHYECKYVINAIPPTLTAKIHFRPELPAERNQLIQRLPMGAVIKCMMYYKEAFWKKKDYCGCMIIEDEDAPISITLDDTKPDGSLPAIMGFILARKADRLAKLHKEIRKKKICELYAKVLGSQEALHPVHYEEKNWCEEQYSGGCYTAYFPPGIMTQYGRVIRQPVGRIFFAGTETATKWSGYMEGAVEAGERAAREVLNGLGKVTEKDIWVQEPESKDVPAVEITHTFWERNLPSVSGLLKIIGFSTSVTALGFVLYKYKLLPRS
Procedure, shortened: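 Recombinant human MAO A (baculovirus-infected insect cell microsomes) with kynuramine substrate; inhibitor preincubated 20 min at 37 °C, enzyme then added and incubated 30 min more. Fluorescence at ex/em 320/400 nm. […] Triplicates, three independent experiments.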

[5] = Lipophilicity index, Log K of the compound at 1 mM by RP-HPLC method; format: physicochemical; settings: 1000 µM
[6] = Kinetic aqueous solubility of the compound in Tris-HCl buffer at pH 7.4 by turbidimetric method; format: physicochemical; settings: for log(Kinetic_solubility): buffer
Procedure, shortened: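 DMSO stocks added in portions to 50 mM Tris-HCl pH 7.4 at room temperature. Light scattering read as UV absorbance increase at 580–780 nm; solubility from a bilinear fit of absorbance versus µL DMSO. Reported as logS (mol/L), mean ± SEM of three independent assays.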

SH-SY5Y [7] = assay: Neuroprotective activity against rotenone-induced oxidative injury in human SH-SY5Y cells assessed as increase in cell viability at 10 uM after 24 hrs by MTT assay; format: functional, cell-based
Procedure, shortened: (§2)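 SH-SY5Y cells incubated 24 h with compound at 1 or 10 µM together with H2O2 300 µM, oligomycin-A 10 µM or rotenone 20 µM. Viability by MTT, as % of cells given neither insult nor compound. Triplicates, three repeats; mean ± SD; two-way ANOVA with Bonferroni post hoc test.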

SH-SY5Y [8] = assay: Neuroprotective activity against rotenone-induced oxidative injury in human SH-SY5Y cells assessed as increase in cell viability at 1 uM after 24 hrs by MTT assay; format: functional, cell-based; procedure, shortened: as §2
SH-SY5Y [9] = assay: Neuroprotective activity against H2O2-induced oxidative injury in human SH-SY5Y cells assessed as increase in cell viability at 1 to 10 uM after 24 hrs by MTT assay; format: functional, cell-based; procedure, shortened: as §2
[10] = Apparent permeability across apical to basolateral side in MDCK2-MDR1 cells at 5 to 75 uM by UV-visible spectroscopic method; format: ADME, cell-based, Canis lupus familiaris; settings: dog, MDCK-MDR1
Procedure, shortened: (§3)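 Acceptor concentrations measured by UV–visible spectroscopy against PBS calibration curves linear over 5–75 µM. Papp (cm/sec) = (VA/(area × time)) × ([drug]acceptor/[drug]initial). Triplicates, three experiments.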

SH-SY5Y [11] = assay: Cytotoxicity against human SH-SY5Y cells assessed as inhibition of cell growth after 24 hrs by MTT assay; format: cell-based
Procedure, shortened: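 SH-SY5Y cells exposed 24 h at 37 °C to 0.1, 1, 5, 10 and 50 µM; viability read by MTT at 570 nm versus untreated cells. […] Means ± SD, n = 3.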

SH-SY5Y [12] = assay: Neuroprotective activity against oligomycin-A-induced oxidative injury in human SH-SY5Y cells assessed as increase in cell viability at 10 uM after 24 hrs by MTT assay; format: functional, cell-based; procedure, shortened: as §2
[13] = Apparent permeability across basolateral to apical side in MDCK2-MDR1 cells at 5 to 75 uM by UV-visible spectroscopic method; format: ADME, cell-based, Canis lupus familiaris; settings: dog, MDCK-MDR1; procedure, shortened: as §3
[14] = Efflux ratio of apparent permeability across basolateral to apical side over apical to basolateral side in MDCK2-MDR1 cells at 5 to 75 uM by UV-visible spectroscopic method; format: ADME, cell-based, Canis lupus familiaris; settings: dog, MDCK-MDR1
Procedure, shortened: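 Canine kidney MDCKII-MDR1 cells (retrovirally transfected with human MDR1 cDNA), cultured in DMEM and seeded at 100000 cells/cm2 on 0.4 µm-pore Transwell inserts. […] Apical-to-basolateral and basolateral-to-apical transport were measured, with compound quantified by UV-vis absorbance against PBS calibration curves (5–75 µM). ER = Papp BL-AP / Papp AP-BL. Triplicates, three experiments.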

[15] = biological target: T3, Amine oxidase [flavin-containing] A; assay: Inhibition of human recombinant MAOA expressed in microsomes of baculovirus-infected insect cell using kynuramine as substrate preincubated for 20 mins followed by protein addition measured after 30 mins by fluorescence assay
Procedure, shortened: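 Recombinant human MAO A (baculovirus-infected insect cell microsomes) with kynuramine substrate; inhibitor preincubated 20 min at 37 °C, enzyme then added and incubated 30 min more. Fluorescence at ex/em 320/400 nm. Triplicates, three independent experiments.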

SH-SY5Y [16] = assay: Neuroprotective activity against oligomycin-A-induced oxidative injury in human SH-SY5Y cells assessed as increase in cell viability at 1 uM after 24 hrs by MTT assay; format: functional, cell-based; procedure, shortened: as §2
Acetylcholinesterase [17] = biological target: T1, Acetylcholinesterase; assay: Mixed-type inhibition of electric eel AChE using S-acetylthiocholine as substrate preincubated for 20 mins followed by substrate addition measured for 5 mins by Lineweaver-Burk plot method
Cholinesterase = Cholinesterase (Equus caballus, UniProt P81908); assay: Inhibition of equine serum BChE using butyrylthiocholine iodide as substrate preincubated for 20 mins followed by substrate addition measured for 5 mins by spectrophotometric Ellman's method; procedure, shortened: as §1
Chain of Cholinesterase (P81908 whole entry): as the sequence (P81908 whole entry) above

| Structure (SMILES) | IC50 (Acetylcholinesterase [1]) [nM] | inhibition [2] [%] | IC50 [3] [nM] | inhibition at 10 µM [4] [%] | log K [5] | log(Kinetic_solubility) [6] | Activity (SH-SY5Y [7]) | Activity (SH-SY5Y [8]) | Activity (SH-SY5Y [9]) | Papp A→B at up to 75 µM [10] [×10⁻⁶ cm/s] | IC50 (SH-SY5Y [11]) [nM] | Activity (SH-SY5Y [12]) | Papp B→A at up to 75 µM [13] [×10⁻⁶ cm/s] | efflux ratio at up to 75 µM [14] | IC50 [15] [nM] | Activity (SH-SY5Y [16]) | Ki (Acetylcholinesterase [17]) [nM] | solubility kinetic ([6]; Tris-HCl buffer, read-out: Kinetic_solubility) [µM] | IC50 (Cholinesterase) [nM] |
| --- | --- | --- | --- | --- | --- | --- | --- | --- | --- | --- | --- | --- | --- | --- | --- | --- | --- | --- | --- |
| Cc1c(C)c2ccc(OCC3CCN(Cc4ccc(Cl)cc4)CC3)cc2oc1=O | 9570 | 19 | 614 | 37 |  |  |  |  |  |  |  |  |  |  |  |  |  |  |  |
| Cc1c(C)c2ccc(OCC3CCCN(C)C3)cc2oc1=O.Cl (racemic) | 800 | 19 | 137 |  | 1.14 | -3.67 | Active | Active | Active | 22.3 | 30000 | inactive | 20.2 | 0.9 | 9330 | inactive |  |  |  |
| Cc1c(C)c2ccc(OCC3CCCN(Cc4cccc(Br)c4)C3)cc2oc1=O.Cl (racemic) | 1910 |  | 110 |  |  |  |  |  |  | 0.84 |  |  | 2.16 | 2.56 | 810 |  |  |  |  |
| Cc1c(C)c2ccc(OCC3CCCN(Cc4ccccc4)C3)cc2oc1=O.Cl (racemic) | 1030 |  |  |  | 2.01 | -3.92 |  |  |  | 24.3 | 44000 |  | 14.8 | 0.61 | 2810 |  | 1370 | 119 | 3410 |
